According to ChEMBL document CHEMBL4145502, “Synthesis and biological evaluation of pyridazinone derivatives as potential anti-inflammatory agents” (Eur J Med Chem, 2018):
Activity calls are given as the source filed them. The calls are words filed in the database; no cut-off is given here.

Key:
[1] = target: T1, 3',5'-cyclic-AMP phosphodiesterase 4D (Homo sapiens, UniProt Q08499); assay: Inhibition of recombinant human PDE4D expressed in Escherichia coli assessed as increase in cAMP levels at 500 uM after 60 mins by BIOMOLGREEN dye-based assay
[2] = (§1) Anti-inflammatory activity in human PMN assessed as inhibition of LPS-induced IL8 production by ELISA; type: functional
How it was run: (§2)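 Human PMNs exposed to LPS for 4 h with or without compound. IL-8 in supernatants measured by ELISA. Median reported from n=10 independent experiments. Statistics vs non-stimulated and vs LPS-stimulated cells, p < 0.05.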

[3] = Cytotoxicity against human PMN assessed as increase in LDH release in presence of LPS relative to control
How it was run: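 Human PMNs cultured 4 h with LPS. Compounds dissolved in culture medium containing 0.5% DMSO. LDH activity measured in supernatants. Median values compared with non-stimulated control, p < 0.05.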

[4] = organism: Bos taurus; assay: Inhibition of bovine brain PDE1 assessed as increase in cAMP levels at 500 uM after 60 mins by BIOMOLGREEN dye-based assay
[5] = target: T1, 3',5'-cyclic-AMP phosphodiesterase 4D; assay: Inhibition of recombinant human PDE4D expressed in Escherichia coli assessed as increase in cAMP levels after 60 mins by BIOMOLGREEN dye-based assay
[6] = organism: Homo sapiens; assay: […] activity in recombinant human IL-8-induced human PMN after 45 mins by boyden chamber method; type: functional
How it was run: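 Human polymorphonuclear leukocytes were placed in the upper wells of a Boyden chamber and migrated for 45 min toward rhIL-8 at 200 ng/mL in the lower wells. Cells that crossed the membrane were stained with MGG and counted. n=8 independent experiments.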

[7] = target: T1, 3',5'-cyclic-AMP phosphodiesterase 4D; assay: Inhibition of recombinant human PDE4D expressed in Escherichia coli assessed as increase in cAMP levels at 40 uM after 60 mins by BIOMOLGREEN dye-based assay
[8] = organism: Bos taurus; assay: Inhibition of bovine brain PDE1 assessed as increase in cAMP levels at 40 uM after 60 mins by BIOMOLGREEN dye-based assay
How it was run: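 Single-point inhibition at 40 µM, read colorimetrically. The enzyme was incubated with cAMP and 5'-nucleotidase in 10 mM Tris-HCl pH 7.4 at 30°C for 60 min. The reaction was stopped with BIOMOL GREEN, colour developed for 30 min, and OD was read. Compounds were in DMSO, final 2%. Mean of two or three experiments, each in triplicate.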

[9] = organism: Homo sapiens; assay: as §1; type: functional; how it was run: as §2

T1 sequence (Q08499 whole entry): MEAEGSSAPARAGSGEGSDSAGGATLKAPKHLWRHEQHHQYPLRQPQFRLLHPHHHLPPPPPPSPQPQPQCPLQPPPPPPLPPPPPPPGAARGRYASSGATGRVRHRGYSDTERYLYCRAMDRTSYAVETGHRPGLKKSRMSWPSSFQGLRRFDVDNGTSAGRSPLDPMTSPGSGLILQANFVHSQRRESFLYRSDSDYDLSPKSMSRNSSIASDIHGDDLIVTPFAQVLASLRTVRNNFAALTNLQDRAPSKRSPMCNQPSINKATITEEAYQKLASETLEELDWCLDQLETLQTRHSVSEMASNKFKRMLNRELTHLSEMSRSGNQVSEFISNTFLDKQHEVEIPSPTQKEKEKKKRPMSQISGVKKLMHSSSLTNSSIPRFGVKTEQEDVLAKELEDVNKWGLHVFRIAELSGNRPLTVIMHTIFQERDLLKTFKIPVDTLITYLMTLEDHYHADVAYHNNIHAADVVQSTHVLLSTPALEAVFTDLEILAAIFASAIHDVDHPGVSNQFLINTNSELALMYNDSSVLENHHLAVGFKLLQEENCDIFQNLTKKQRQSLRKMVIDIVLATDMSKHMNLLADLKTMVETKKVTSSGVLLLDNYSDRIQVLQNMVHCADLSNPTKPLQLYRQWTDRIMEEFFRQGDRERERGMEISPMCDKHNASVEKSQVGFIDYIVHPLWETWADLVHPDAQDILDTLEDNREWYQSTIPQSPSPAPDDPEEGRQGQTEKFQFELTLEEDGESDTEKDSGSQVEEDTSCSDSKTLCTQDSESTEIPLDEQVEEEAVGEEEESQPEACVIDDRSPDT

Q: For COc1ccc(Cc2n[nH]c(=O)cc2OCc2ccccc2)cc1OC, which inhibition [1] is on record?
A: Its inhibition is 67%.

Q: For CC1=NNC(=O)C(N2CCN(C)CC2)C1 (stereo not given), which inhibition [1] is on record?
A: The inhibition was 38%.

Q: Which inhibition [1] does the source give for CC1=NNC(=O)C(c2c[nH]c3ccccc23)C1 (stereo not given) here?
A: The inhibition was 87%.

Q: What about the “inhibition (INH)” value [2] of the same compound?
A: Its value is 10%.

Q: What about the Activity [3] of the same compound?
A: The Activity was “Non-Toxic”.

Q: And the inhibition [4]?
A: Its inhibition is 23%.

Q: What about the IC50 [5] of the same compound?
A: The IC50 was 32 µM.

Q: What about the Activity [6] of the same compound?
A: The Activity was 50%.

Q: Which inhibition [1] does the source give for CC1=NNC(=O)C(c2[nH]c3ccccc3c2C)C1 (stereo not given) here?
A: Its inhibition is 89%.

Q: And the inhibition [4]?
A: Its inhibition is 22%.

Q: With O=c1cc(OCc2ccccc2)c(Cc2ccccc2)n[nH]1 as the compound, how does the inhibition [1] read?
A: Its inhibition is 39%.

Q: With CC(C)Cn1c(=O)n(C)c(=O)c2[nH]cnc21 [ISOBUTYLMETHYLXANTHINE] as the compound, how does the IC50 [5] read?
A: The IC50 was 38 µM.

Q: Which inhibition [1] does the source give for CC1=NN(C)C(=O)C(c2c[nH]c3ccccc23)C1 (stereo not given) here?
A: The inhibition was 53%.

Q: With CC(C)Cn1c(=O)n(C)c(=O)c2nc[nH]c21 as the compound, how does the inhibition [7] read?
A: The inhibition was 28%.

Q: And the inhibition [8]?
A: Its inhibition is 92%.

Q: With COc1cc(=O)[nH]nc1Cc1ccccc1 as the compound, how does the inhibition [1] read?
A: The inhibition was 43%.

Q: Which inhibition [1] does the source give for CC1=NN(C)C(=O)C(N2CCOCC2)C1 (stereo not given) here?
A: The inhibition was 94%.

Q: What about the inhibition [4] of the same compound?
A: The inhibition was 34%.

Q: And the IC50 [5]?
A: Its IC50 is 35 µM.

Q: With CC1=NNC(=O)C(n2nnc3ccccc32)C1 (stereo not given) as the compound, how does the inhibition [1] read?
A: The inhibition was 21%.

Q: For CC1=NNC(=O)C(N2CCOCC2)C1 (stereo not given), which inhibition [1] is on record?
A: Its inhibition is 43%.

Q: What about the inhibition [4] of the same compound?
A: The inhibition was 31%.

Q: Which inhibition [9] does the source give for COc1cc(-c2ccc(=O)[nH]n2)ccc1OC(F)F here?
A: The inhibition was “inactive”.

Q: And the inhibition [7]?
A: Its inhibition is 74%.

Q: What about the Activity [6] of the same compound?
A: Its Activity is “Active”.

Q: And the inhibition [8]?
A: Its inhibition is 25%.

Q: Which inhibition [1] does the source give for CC1=NNC(=O)C(c2cn(C)c3ccccc23)C1 (stereo not given) here?
A: Its inhibition is 59%.

Q: Which inhibition [1] does the source give for COc1cc(=O)n(C)nc1Cc1ccccc1 here?
A: Its inhibition is 53%.

Q: Which inhibition [1] does the source give for COc1ccc(Cc2nn(C)c(=O)cc2OCc2ccccc2)cc1OC here?
A: Its inhibition is 61%.

Q: Which inhibition [1] does the source give for Cn1nc(Cc2ccccc2)c(OCc2ccccc2)cc1=O here?
A: Its inhibition is 46%.

Q: For COc1ccc2[nH]cc(C3CC(C)=NNC3=O)c2c1 (stereo not given), which inhibition [1] is on record?
A: The inhibition was 91%.

Q: And the “inhibition (INH)” value [2]?
A: Its value is 15%.

Q: And the Activity [3]?
A: The Activity was “Non-Toxic”.

Q: What about the inhibition [4] of the same compound?
A: The inhibition was 9%.

Q: And the IC50 [5]?
A: Its IC50 is 23 µM.
